We go through six molecules from ChEMBL document CHEMBL1949527, “Use of copper(I) catalyzed azide alkyne cycloaddition (CuAAC) for the preparation of conjugated pyrrolo[2,3-a]carbazole Pim kinase inhibitors” (Eur J Med Chem, 2012).

A short description of data set [1]: Drug uptake in human PC3 cell nucleus at 10 uM after 24 hrs by fluorescence microscopy. In kind it is ADME, cell-based. The following applies: pc-3, 24 h. The method in brief:
(§1)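 PC-3 cells in RPMI-1640 with 10% FBS, 2 mM L-glutamine and penicillin/streptomycin were grown overnight on coverslips, then exposed to 10 μM compound in DMSO (vehicle control 0,1% DMSO) for 24 h. Cells were PBS-washed, fixed 15 min in 4% paraformaldehyde and mounted. Fluorescence microscopy used a DAPI filter. Mean intensity was background-corrected and averaged from three regions in two parallel samples.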

Data set [2] deals with T1, Serine/threonine-protein kinase pim-1 (Homo sapiens, UniProt P11309). Briefly: Inhibition of human recombinant His6-tagged PIM1 expressed in Sf21 cells assessed as residual activity using RSRHSSYPAGT as substrate at 10 uM after 30 mins. The method in brief:
(§2)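 Residual activity at 10 μM inhibitor, run in duplicate. Assay buffer was 50 mM Tris/HCl pH 7.5, 0.1 mM EGTA, 0.1% 2-mercaptoethanol. Reactions were stopped with orthophosphoric acid and spotted onto P81 filters.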
Target sequence in this assay (P11309 whole entry, looked up): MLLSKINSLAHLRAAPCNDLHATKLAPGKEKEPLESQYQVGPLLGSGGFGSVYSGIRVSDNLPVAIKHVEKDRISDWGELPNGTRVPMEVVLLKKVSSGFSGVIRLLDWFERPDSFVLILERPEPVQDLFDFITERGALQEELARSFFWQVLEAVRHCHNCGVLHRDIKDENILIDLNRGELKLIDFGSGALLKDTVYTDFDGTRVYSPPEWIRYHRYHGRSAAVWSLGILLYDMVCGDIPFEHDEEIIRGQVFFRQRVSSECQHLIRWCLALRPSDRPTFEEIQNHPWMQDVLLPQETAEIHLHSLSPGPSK

Data set [3] deals with T2, Serine/threonine-protein kinase pim-2 (Homo sapiens, UniProt Q9P1W9). Briefly: Inhibition of human recombinant PIM2 expressed in Escherichia coli assessed as residual activity using RSRHSSYPAGT as substrate at 10 uM after 30 mins. The method in brief: as §2
Target sequence in this assay (Q9P1W9 whole entry, looked up): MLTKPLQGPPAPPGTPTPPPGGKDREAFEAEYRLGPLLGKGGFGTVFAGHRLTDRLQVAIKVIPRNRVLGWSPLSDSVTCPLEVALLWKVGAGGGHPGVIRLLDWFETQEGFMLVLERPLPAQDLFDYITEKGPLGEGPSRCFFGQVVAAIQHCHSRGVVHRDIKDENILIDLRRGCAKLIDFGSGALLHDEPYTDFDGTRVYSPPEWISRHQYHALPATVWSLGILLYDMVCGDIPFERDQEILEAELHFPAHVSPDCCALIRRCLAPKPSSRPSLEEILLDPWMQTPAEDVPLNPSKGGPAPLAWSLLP
The nature of data set [4]: Drug uptake in human PC3 cell cytoplasm at 10 uM after 24 hrs by fluorescence microscopy. The following applies: pc-3, 24 h. In kind it is ADME, cell-based. The method in brief:
as §1

Data set [5] addresses T3, Serine/threonine-protein kinase pim-3 (Homo sapiens, UniProt Q86V86). The data set is described as follows: Inhibition of human recombinant His6-tagged PIM3 expressed in Sf21 cells assessed as residual activity using RSRHSSYPAGT as substrate at 10 uM after 30 mins. The method in brief: as §2
Data set [6] concerns the target T2, Serine/threonine-protein kinase pim-2. The data set is described as follows: Inhibition of human recombinant PIM2 expressed in Escherichia coli using RSRHSSYPAGT as substrate after 30 mins.
Target sequence in this assay (Q9P1W9 whole entry): as the sequence (Q9P1W9 whole entry, looked up) above
The target in data set [7] is T3, Serine/threonine-protein kinase pim-3. Briefly: Inhibition of human recombinant His6-tagged PIM3 expressed in Sf21 cells using RSRHSSYPAGT as substrate after 30 mins.
Data set [8] addresses T1, Serine/threonine-protein kinase pim-1. The data set is described as follows: Inhibition of human recombinant His6-tagged PIM1 expressed in Sf21 cells using RSRHSSYPAGT as substrate after 30 mins.
Target sequence in this assay (P11309 whole entry): as the sequence (P11309 whole entry, looked up) above
In the next data set the test system is PC-3. Briefly: Cellular uptake in human PC3 cells at 10 uM after 24 hrs by fluorescence microscopy. In kind it is ADME, cell-based. The following applies: pc-3, 24 h. The method in brief:
as §1

In the case of `CN(C)c1cccc2c(S(=O)(=O)NCc3cn(CCCCn4c5ccccc5c5ccc6c(C=O)c[nH]c6c54)nn3)cccc12`, the figures for the Drug uptake result in data set [1] and in [4] were “Not Active” and “Active”, respectively. In addition, the Activity in data set [2] was 17%; in [3] it was 66%; in data set [5] it was 38%.

In the case of `O=Cc1cn2c3c1ccc1c4ccccc4n(c13)CCCC2`, the Activity is 7% in data set [2], 6% in [3] and 1% in data set [5]. Further, the figures for the IC50 in data set [6], in data set [7] and in data set [8] were 350 nM, 13 nM and 8 nM, respectively.

As for `O=Cc1c[nH]c2c1ccc1c3ccccc3n(CCCCn3cc(CO)nn3)c12`, the Activity in data set [2] came out at 8%; in [3], 36%; in data set [5], 23%. Also, the IC50 (in general, the concentration that inhibits the measured activity by half) in data set [7] came to 235 nM; in data set [8] it was 315 nM.

On to `[N-]=[N+]=NCCCCn1c2ccccc2c2ccc3c(C=O)c[nH]c3c21`, for which the Activity turned out to be 9% in data set [2], 22% in [3] and 14% in [5]. Moreover, the results for the half-maximal inhibitory concentration (IC50) in data set [7] and in data set [8] were 108 nM and 105 nM, respectively.

As to `C[N+](C)(CCO)Cc1cn(CCCCn2c3ccccc3c3ccc4c(C=O)c[nH]c4c32)nn1`, the Activity turned out to be 9% in data set [2], 65% in data set [3] and 28% in data set [5]. For the same molecule, the half-inhibitory concentration (IC50) in data set [7] came out at 490 nM; in data set [8] it was 327 nM.

With `O=Cc1c[nH]c2c1ccc1c3ccccc3[nH]c12`, in the data set on PC-3, the Drug uptake entry is “Not Active”.
